Columns and labels:
[1] = molecular target: T1, Angiotensin-converting enzyme (Oryctolagus cuniculus, UniProt P12822); test: In vitro inhibition of Angiotensin I converting enzyme isolated from rabbit lung extract.; assay type: tissue-based
T1 sequence (P12822 whole entry): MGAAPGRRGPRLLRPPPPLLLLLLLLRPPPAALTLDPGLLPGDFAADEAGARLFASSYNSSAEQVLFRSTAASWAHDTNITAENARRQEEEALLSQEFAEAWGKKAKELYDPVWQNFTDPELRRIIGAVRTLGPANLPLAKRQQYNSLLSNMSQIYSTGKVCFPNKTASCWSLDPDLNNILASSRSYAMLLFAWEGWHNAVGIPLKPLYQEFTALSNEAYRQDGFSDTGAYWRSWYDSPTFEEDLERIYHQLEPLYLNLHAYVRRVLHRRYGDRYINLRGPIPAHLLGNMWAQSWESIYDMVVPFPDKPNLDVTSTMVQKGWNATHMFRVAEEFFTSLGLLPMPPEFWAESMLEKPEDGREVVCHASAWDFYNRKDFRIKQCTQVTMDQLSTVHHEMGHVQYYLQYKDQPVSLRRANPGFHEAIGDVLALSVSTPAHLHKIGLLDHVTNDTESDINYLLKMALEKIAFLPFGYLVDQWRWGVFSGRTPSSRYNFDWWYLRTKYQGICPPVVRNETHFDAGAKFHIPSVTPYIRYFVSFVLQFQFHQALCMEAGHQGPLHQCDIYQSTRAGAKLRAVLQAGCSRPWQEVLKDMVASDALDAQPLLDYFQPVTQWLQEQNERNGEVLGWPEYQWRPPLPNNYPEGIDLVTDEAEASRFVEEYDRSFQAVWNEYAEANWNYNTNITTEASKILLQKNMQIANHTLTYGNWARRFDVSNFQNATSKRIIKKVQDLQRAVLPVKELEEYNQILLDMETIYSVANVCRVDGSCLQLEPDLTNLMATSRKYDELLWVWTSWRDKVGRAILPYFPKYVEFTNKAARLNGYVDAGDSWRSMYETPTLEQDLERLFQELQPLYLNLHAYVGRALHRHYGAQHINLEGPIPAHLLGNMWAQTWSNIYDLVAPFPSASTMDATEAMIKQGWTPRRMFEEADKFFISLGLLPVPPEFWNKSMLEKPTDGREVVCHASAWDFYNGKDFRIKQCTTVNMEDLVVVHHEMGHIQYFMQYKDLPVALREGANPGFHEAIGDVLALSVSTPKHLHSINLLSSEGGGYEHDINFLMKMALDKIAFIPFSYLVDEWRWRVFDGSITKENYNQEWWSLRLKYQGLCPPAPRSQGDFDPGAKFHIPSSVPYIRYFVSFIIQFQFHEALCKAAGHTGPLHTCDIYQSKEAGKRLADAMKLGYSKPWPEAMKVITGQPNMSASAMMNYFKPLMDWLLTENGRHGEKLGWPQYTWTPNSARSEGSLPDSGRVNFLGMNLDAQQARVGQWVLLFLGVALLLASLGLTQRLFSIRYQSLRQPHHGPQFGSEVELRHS
Summary of the method: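 Rabbit lung acetone powder extract (1:20 dilution) as enzyme source; spectrophotometric hippuric acid formation from hippuryl-L-histidyl-L-leucine (5 mM final). Final concentrations: 100 mM phosphate buffer pH 8.3, 300 mM NaCl; varied inhibitor concentrations or vehicle. Incubated 30 min at 37 °C. Stopped with 1 N HCl, then ethyl acetate added.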

Neprilysin = molecular target: T2, Neprilysin (Rattus norvegicus, UniProt P07861); test: In vitro inhibition of purified rat kidney Neutral endopeptidase.
T2 sequence (P07861 whole entry): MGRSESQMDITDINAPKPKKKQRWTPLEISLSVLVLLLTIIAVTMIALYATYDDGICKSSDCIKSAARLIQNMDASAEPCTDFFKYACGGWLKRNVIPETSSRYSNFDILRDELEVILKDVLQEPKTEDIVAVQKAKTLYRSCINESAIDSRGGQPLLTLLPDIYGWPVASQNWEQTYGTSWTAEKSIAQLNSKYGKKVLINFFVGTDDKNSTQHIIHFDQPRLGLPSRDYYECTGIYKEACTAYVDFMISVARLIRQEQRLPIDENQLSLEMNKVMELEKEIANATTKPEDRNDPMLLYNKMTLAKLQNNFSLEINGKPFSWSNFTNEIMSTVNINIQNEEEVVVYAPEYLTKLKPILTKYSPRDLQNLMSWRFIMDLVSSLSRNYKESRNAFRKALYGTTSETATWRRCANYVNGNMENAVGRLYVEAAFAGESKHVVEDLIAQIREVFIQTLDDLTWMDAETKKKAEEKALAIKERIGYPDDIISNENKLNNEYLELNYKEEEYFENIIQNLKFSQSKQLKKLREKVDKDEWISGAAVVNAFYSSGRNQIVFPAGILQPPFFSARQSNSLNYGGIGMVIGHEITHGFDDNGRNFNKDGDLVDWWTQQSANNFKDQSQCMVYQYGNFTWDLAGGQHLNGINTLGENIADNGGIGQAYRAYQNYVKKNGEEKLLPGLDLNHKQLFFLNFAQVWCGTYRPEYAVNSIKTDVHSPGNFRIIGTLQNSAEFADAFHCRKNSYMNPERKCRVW
Summary of the method: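 Rat kidney membrane enzyme solubilized (1% deoxycholate, papain/DTT, 37 °C 90 min), purified by gel filtration and phenyl sepharose. Enzyme in 0.05% Triton X-100 with 50 mM Tris-HCl pH 7.5, preincubated 10 min with inhibitor; 0.5 mM dansyl-Gly-Phe-Arg added. Incubated 37 °C, 30 min; stopped with HCl. Dansyl-Gly extracted into ethyl acetate; fluorescence ex 342/em 510 nm, zero-time corrected, versus no-inhibitor.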

Rattus norvegicus = test: Intravenous effective dose required to inhibit 50% of the AI pressor response in normotensive rats; assay type: functional
Summary of the method: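 Conscious male Sprague-Dawley rats (220-240 g), aortic and vena caval catheters, four per assay. Various doses given iv in 5% NaHCO3. AI (310 ng/kg iv) pressor responses taken before dosing and at 2-30 min intervals up to 6 h. Maximum-inhibition time point per dose used for the dose-response curve; ED50 interpolated.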

| SMILES | IC50 [1] | IC50 (Neprilysin) | ED50 (Rattus norvegicus) |
| --- | --- | --- | --- |
| C=CC[C@H]1CCC[C@H](NC(=O)[C@@H](S)Cc2ccccc2)C(=O)N1CC(=O)O | 0.007 µM | 0.064 µM | 0.04 µmol/kg |
| CC(C)[C@@H](C(=O)O)N1CCCC[C@H](NC(=O)[C@@H](S)Cc2ccccc2)C1=O | 0.907 µM | 1 µM |  |
| C[C@@H]1CCC[C@H](NC(=O)[C@@H](S)Cc2ccccc2)C(=O)N1CC(=O)O | 0.016 µM | 0.149 µM |  |
| O=C(O)CN1C(=O)[C@@H](NC(=O)[C@@H](S)Cc2ccccc2)CCC[C@@H]1CCO | 0.025 µM | 0.031 µM | 0.08 µmol/kg |
| CCC[C@H]1CCC[C@H](NC(=O)[C@@H](S)Cc2ccccc2)C(=O)N1[C@@H](C)C(=O)O | 0.005 µM | 0.017 µM | 0.12 µmol/kg |
| CCC[C@H]1CCC[C@H](NC(=O)[C@@H](S)Cc2ccccc2)C(=O)N1CC(=O)O | 0.011 µM | 0.04 µM | 0.06 µmol/kg |
| C[C@@H](C(=O)O)N1CCCC[C@H](NC(=O)[C@@H](S)Cc2ccccc2)C1=O | 0.026 µM | 0.092 µM | 1.22 µmol/kg |
| CCC[C@@H]1CCC[C@H](NC(=O)[C@@H](S)Cc2ccccc2)C(=O)N1CC(=O)O | 0.014 µM | 0.466 µM |  |
| C[C@H](NC(=O)[C@@H](S)Cc1ccccc1)C(=O)N1CCC[C@H]1C(=O)O |  |  | 0.06 µmol/kg |
| O=C(N[C@H]1CCCCN([C@@H](Cc2ccccc2)C(=O)O)C1=O)[C@@H](S)Cc1ccccc1 | 0.479 µM | 0.032 µM |  |
| O=C(O)CN1C(=O)[C@@H](NC(=O)[C@@H](S)Cc2ccccc2)CCC[C@@H]1C1CCCC1 | 0.017 µM | 1.65 µM |  |
| O=C(O)CN1CCCC[C@H](NC(=O)[C@@H](S)Cc2ccccc2)C1=O | 0.022 µM | 0.082 µM | 0.84 µmol/kg |
| CC(C)C[C@H]1CCC[C@H](NC(=O)[C@@H](S)Cc2ccccc2)C(=O)N1CC(=O)O | 0.01 µM | 1.66 µM |  |
| O=C(O)CN1C(=O)[C@@H](NC(=O)[C@@H](S)Cc2ccccc2)CCc2ccccc21 | 0.012 µM | 0.006 µM | 0.02 µmol/kg |
| O=C(O)CN1C(=O)[C@@H](NC(=O)[C@@H](S)Cc2ccccc2)CCC[C@@H]1CC1CC1 | 0.023 µM | 0.14 µM |  |
| O=C(N[C@H]1CCC[C@H]2CC[C@@H](C(=O)O)N2C1=O)[C@@H](S)Cc1ccccc1 | 0.005 µM | 0.018 µM | 0.06 µmol/kg |
| CCC[C@H]1CCC[C@H](NC(=O)[C@@H](S)Cc2ccccc2)C(=O)N1[C@@H](CC)C(=O)O | 0.025 µM | 0.086 µM |  |
| C[C@H]1CCC[C@H](NC(=O)[C@@H](S)Cc2ccccc2)C(=O)N1CC(=O)O | 0.008 µM | 0.049 µM | 0.11 µmol/kg |
| O=C(N[C@H]1CCC[C@H]2CCC[C@@H](C(=O)O)N2C1=O)[C@@H](S)Cc1ccccc1 | 0.011 µM | 0.025 µM | 0.12 µmol/kg |

Reference: ChEMBL document CHEMBL1129797, “Dual metalloprotease inhibitors. 6. Incorporation of bicyclic and substituted monocyclic azepinones as dipeptide surrogates in angiotensin-converting enzyme/neutral endopeptidase inhibitors” (J Med Chem, 1996)
